Consider 3 molecules from PMC5484360 (Journal of Applied Toxicology, 2017).

Data set [1] is classed as in vitro ADME, human. Particulars: Protocol 2B; for Jss (steady state flux through the SC) / kp (permeation coefficient) / Mass balance / tlag (lag time): human SC; for Mass balance: 22 h; for tlag (lag time): from non-linear regression of cumulative amount penetrated vs. time. The procedure, abridged:
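Isolated SC on 0.22 μm SuPor membrane, thickness by digital micrometer; flow-through cells at 32°C, stirred, receptor DPBS+ at 25 μl/min, equilibrated ≥30 min before dosing; 22 h occluded incubation; donor sampled pre/post; SC dissolved in 1M NaOH, radioactivity counted with washes for mass balance. Jss from earliest linear slope, membrane-corrected; kp = Jss/C; KSC/v·HSC and DSC/HSC² by non-linear Fick's-second-law fit of cumulative absorbed vs time.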

Data set [2] is classed as in vitro ADME. Particulars: Protocol 1, pig skin, 30 min exposure, infinite dose, mean (%CV). The gist of the method: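 Pig skin was shaved, trimmed to 2–3 mm and defatted, then mounted as 32 mm discs in Franz cells over 9 g l–1 NaCl and equilibrated 1 h at 32°C with stirring. Infinite dose (350 μl cm–2), 30 min exposure, excess removed, then 15 weighed tape strips over 18 mm, extracted with methanol. HSC came from TEWL; depth profiles were fitted to Fick's 2nd-law solution for KSC/v and DSC/HSC².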

The format of data set [3] is in vitro ADME, human.
The mark [4] stands for this setting: human skin, Equation (10) non-linear regression, mean (%CV).
Setting [5] is: Protocol 1, human skin, 30 min exposure, infinite dose, mean (%CV).

Read-outs that look alike come from different tables or passages of the source.

`CCOc1ccc2ccc(=O)oc2c1` [7‐Ethoxycoumarin]: the “Jss (steady state flux through the SC)” value in data set [1] is on record as 225 ng/cm^2. In data set [1], the “kp (permeation coefficient)” value was 0.095 ± 0.188 ×10⁻⁶ cm/s. Further, the Mass balance in data set [1] came out at 97.3 ± 1.4%. Besides, the “tlag (lag time)” value in data set [1] is listed as 0.001 ± 0.004 h. The “DSC/HSC ^2” value in data set [1] (setting [4]) was 0.078 (26%) h^‐1; in data set [2] it was 0.10 (44%) h^‐1; in data set [3] (setting [5]), 0.030 (55%) h^‐1. The KSC/v in data set [1] (setting [4]) is given as 0.019 (34%); in data set [2] it was 89.5 (4.6%); in data set [2] (listed as 7‐EC), 89.5; in data set [3] (setting [5]) it was 39.5 (19%); in data set [3] (Protocol 1, human skin, 30 min exposure, infinite dose, mean (%CV), listed as 7‐EC) it was 39.5; in data set [3] (Protocol 1, single human donor in duplicate, 30 min exposure), 34.5 ± 6.4. In data set [3] (Protocol 1, single human donor in duplicate, 90 min exposure), this molecule came in with a KSC/v of 46.0 ± 1.4.
As to `Oc1cccc(O)c1` [Resorcinol], in data set [1], the “Jss (steady state flux through the SC)” value worked out at 2699031 ng/cm^2, the “kp (permeation coefficient)” value stood at 0.233 ± 0.133 ×10⁻⁶ cm/s, the Mass balance is 99.2 ± 2.5% and the “tlag (lag time)” value turned out to be 2.13 ± 0.16 h.
For `Cn1c(=O)c2c(ncn2C)n(C)c1=O` [Caffeine], the “Jss (steady state flux through the SC)” value in data set [1] is 1261429 ng/cm^2. In data set [1], the “kp (permeation coefficient)” value is 0.154 ± 0.111 ×10⁻⁶ cm/s. In data set [1], the Mass balance is on record as 99.7 ± 1.3%. The “tlag (lag time)” value in data set [1] was found to be 1.82 ± 1.02 h. In addition, the KSC/v is 2.63 (70%) in data set [1] (setting [4]); 1.27 (31%) in data set [2]; 1.27 in data set [2] (listed as caffeine); 2.68 (20%) in data set [3] (setting [5]); 2.68 in data set [3] (Protocol 1, human skin, 30 min exposure, infinite dose, mean (%CV), listed as caffeine).
